In assay [1] the test system is Rattus norvegicus. Description: Ability to inhibit passive cutaneous anaphylaxis in rat, when compound was injected intraperitoneally. It counts as functional. The conditions noted are these: ip. Summed up: (§1)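 Rat passive cutaneous anaphylaxis: the read-out was inhibition of IgE-mediated cutaneous wheal formation after antigen challenge. Compounds were given by the route and dose stated on the line.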

For assay [2], the species on record is Rattus norvegicus. As to the kind of experiment: Ability to inhibit passive cutaneous anaphylaxis in rat, when compound was injected perorally. It counts as functional. A digest of the protocol:
as §1

Assay [3] is filed under the species Rattus norvegicus. Description: In vitro ability to inhibit antigen-induced release of histamine (AIR) from rat peritoneal mast cells. It counts as functional. A digest of the protocol:
(§2)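 Rat peritoneal cells were collected by lavage and contained 5–10% mast cells. Histamine was measured by a radioenzymatic method instead of fluorometry, because some test agents fluoresce. Samples were incubated with [¹⁴C]methyl-S-adenosylmethionine and histamine-N-methyltransferase prepared from rat kidneys.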

The test system of assay [4] is Rattus norvegicus. As to the kind of experiment: Percentage inhibition against passive cutaneous anaphylaxis after injecting 10 mg/kg intraperitoneally in rat. It counts as functional. The conditions noted are these: route intraperitoneal; for inhibition in vivo at 10 mg/kg: Rattus norvegicus, ip. A digest of the protocol:
as §1

The species named for assay [5] is Rattus norvegicus. Description: Percentage inhibition against passive cutaneous anaphylaxis in rat, when injected perorally. In kind it is functional. A digest of the protocol: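 Rat passive cutaneous anaphylaxis, an IgE-mediated cutaneous wheal formation model; compounds given orally before antigen challenge; read-out is percent inhibition of wheal formation.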

The species entered for assay [6] is Rattus norvegicus. Description: (§3) In vitro ability to inhibit antigen-induced release of histamine (AIR) from rat peritoneal mast cells. It counts as functional. A digest of the protocol:
(§4)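 Peritoneal cells collected from rats by lavage, containing 5–10% mast cells. Antigen-induced histamine release was quantified radioenzymatically rather than fluorometrically: samples were incubated with [¹⁴C]methyl-S-adenosylmethionine and histamine-N-methyltransferase prepared from rat kidneys.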

In assay [7] the test system is Rattus norvegicus. As to the kind of experiment: Percentage inhibition against passive cutaneous anaphylaxis after injecting 10 mg/kg perorally in rat. In kind it is functional. The note with it: route oral. A digest of the protocol: as §1
The species entered for assay [8] is Rattus norvegicus. As to the kind of experiment: Ability to inhibit anaphylactically induced release of histamine (AIR) from rat peritoneal mast cells. It counts as functional, cell-based. A digest of the protocol: as §4
Assay [9] deals with Rattus norvegicus. Description: Percentage inhibition of 30 mg/kg compound against antigen-induced release of histamine (AIR) from rat mast cells. It counts as functional.
In assay [10] the test system is Rattus norvegicus. As to the kind of experiment: Percentage inhibition against passive cutaneous anaphylaxis after injecting 125 mg/kg perorally in rat. It counts as functional. The note with it: route oral. A digest of the protocol: as §1
The species named for assay [11] is Rattus norvegicus. Description: In vitro ability to inhibit antigen-induced release of histamine (AIR) from rat peritoneal mast cells; the compound was tested at a concentration of 50 uM. It counts as functional, cell-based.
The species named for assay [12] is Rattus norvegicus. Description: Ability to inhibit passive cutaneous anaphylaxis in rat, when compound was injected perorally. In kind it is functional. A digest of the protocol: as §1
Assay [13] deals with Rattus norvegicus. Description: Percentage inhibition against passive cutaneous anaphylaxis in rat, when injected intraperitoneally. In kind it is functional. Summed up:
as §1

For assay [14], the species on record is Rattus norvegicus. The assay is described as §3. In kind it is functional, cell-based. Summed up:
as §4

Assay [15] has as its system Rattus norvegicus. As to the kind of experiment: Percentage inhibition against passive cutaneous anaphylaxis after injecting 25 mg/kg perorally in rat. In kind it is functional. The note with it: route oral. Summed up:
as §1

The subject of assay [16] is Rattus norvegicus. As to the kind of experiment: Ability to inhibit passive cutaneous anaphylaxis in rat, when compound was injected intraperitoneally. It counts as functional. The conditions noted are these: ip. Summed up:
as §1

The species named for assay [17] is Rattus norvegicus. As to the kind of experiment: In vitro ability to inhibit antigen-induced release of histamine (AIR) from rat mast cells. In kind it is functional, cell-based. Summed up:
as §2

For assay [18], the system named is Rattus norvegicus. Description: Ability to inhibit passive cutaneous anaphylaxis in rat, when […] injected perorally. In kind it is functional. The conditions noted are these: route oral. A digest of the protocol:
as §1

The species entered for assay [19] is Rattus norvegicus. As to the kind of experiment: In vitro ability to inhibit antigen-induced release of histamine (AIR) from rat mast cells; histamine release was assayed by a radioenzymatic method. In kind it is functional, cell-based. Summed up: as §2

The term ED50 denotes the dose at which the effect has come halfway, by size or by number of responders. Lower therefore signals an effect at a small dose. One may read the Inhibition as the change of the read-out against control, counted positive when it falls. A lower Inhibition goes with a weak effect. Take `CC(=O)n1c(=O)oc2c3ncccc3ccc21`: the values for the 50% effective dose (ED50) in [1] and in [2] were 10 mg/kg and 4 mg/kg, respectively. This compound also displayed an Inhibition in [3] of less than 30%.

In general, inhibition in vivo refers to the relative decrease from the control value, in per cent. Compound `O=C(O)c1nc2cc(Cl)c3cccnc3c2o1` showed an inhibition in vivo at 10 mg/kg in [4] of 47%.

`O=C(/C=C/c1ccccc1)n1c(=O)oc2c3ncccc3c(Cl)cc21`: the Inhibition in assay [5] was 0%; in [6], 18%.

In the case of `Clc1cc2ncoc2c2ncccc12`, the inhibition in vivo at 10 mg/kg in assay [7] was 28%.

Usually IC50 stands for the concentration needed to halve the response being measured. A high value points to weaker potency. The compound `COc1ccccc1NC(=O)Oc1cccc2cccnc12` registered an IC50 in assay [8] of 2000 nM.

Consider `COc1ccccc1C(=O)n1c(=O)oc2c3ncccc3c(Cl)cc21`, for which the Inhibition in assay [5] turned out to be 34%; in assay [6], 16%.

In assay [5], `CCOC(=O)n1c(=O)oc2c3ncccc3c(Cl)cc21` had an Inhibition of 43%.

In turn, `Clc1cc2nc(-c3ccccc3)oc2c2ncccc12` gave an inhibition in vivo at 10 mg/kg in [7] of 3%. For the same compound, the inhibition in vivo at 30 mg/kg in assay [9] was less than 30%.

In general, % inhibition refers to the percentage by which the read-out fell short of the control. Higher therefore signals strong suppression. `Oc1nc2cc(Cl)c3cccnc3c2o1`: testing at 125 mg/kg in [10] gave an inhibition in vivo of 14%. The % inhibition in assay [11] was 18%.

As for `Cn1c(=O)oc2c3ncccc3c(Cl)cc21`, at 125 mg/kg the inhibition in vivo in assay [10] was 51%. Further, the 50% effective dose (ED50) in assay [12] was found to be 102 mg/kg.

On to `Clc1cc2nc(C(Cl)(Cl)Cl)oc2c2ncccc12`, for which the Inhibition in [13] is reported as 28%. Besides, the concentration for half-maximal inhibition (IC50) in assay [14] was 30 nM.

Compound `CCOC(=O)c1nc2cc(Cl)c3cccnc3c2o1` gave an inhibition in vivo at 10 mg/kg in [4] of 59%. The same compound gave a concentration for half-maximal inhibition (IC50) in [14] of 100 nM.

Regarding `O=C([O-])c1nc2cc(Cl)c3cccnc3c2o1.[Na+]`, in [4], the Inhibition is 51%. The compound further returned a half-maximal inhibitory concentration (IC50) in assay [14] of 300 nM.

The compound `CC(=O)n1c(=O)oc2c3ncccc3c(Cl)cc21` gave an Inhibition in [5] of 15%.

Regarding `Cc1nc2cc(Cl)c3cccnc3c2o1`, in assay [7], the inhibition in vivo at 10 mg/kg was found to be 15%. Besides, the concentration for half-maximal inhibition (IC50) in [14] worked out at 33000 nM.

Regarding `Oc1nc2ccc3cccnc3c2o1`, at 25 mg/kg the inhibition in vivo in assay [15] was 0%.

Turning to `CCOC(=O)Cc1nc2cc(Cl)c3cccnc3c2o1`, the inhibition in vivo at 10 mg/kg in assay [4] is 9%.

With `CN(C)C(=O)n1c(=O)oc2c3ncccc3c(Cl)cc21`, in assay [6], the Inhibition was 0%.

As for `O=C([O-])c1cc(=O)c2c(OCC(O)COc3cccc4oc(C(=O)[O-])cc(=O)c34)cccc2o1.[Na+].[Na+]` [CROMOLYN SODIUM], the 50% effect level in [16] (ED50) was put at a dose of 6 mg/kg. The compound further displayed a half-maximal inhibitory concentration (IC50) in assay [17] of 3000 nM.

`COC(=O)c1nc2cc(Cl)c3cccnc3c2o1` [QUAZOLAST]: the median effective dose (ED50) in [18] stood at 0.5 mg/kg; in assay [16], 0.1 mg/kg. For the same compound, in assay [4], the inhibition in vivo at 10 mg/kg was 100%. The same compound showed an IC50 in assay [19] of 300 nM.

Source of the values: ChEMBL document CHEMBL1123036, “Synthesis and antiallergic activities of 1,3-oxazolo[4,5-h]quinolines” (J Med Chem, 1985).
